Experiments:
DC3F/AD [1] = assay: In vitro activity in DC-3F/AD cell line Ratio of IC50(actinomycin D alone) / IC50(actinomycin D + modulator) at a concentration of 10 uM
KB [2] = assay: Compound was evaluated for the in vitro activity in KB-A1 cell line. Activity expressed as fold reversion (Ratio of IC50(adriamycin alone) / IC50(adriamycin + modulator) at a concentration of 5 uM; assay type: functional, Homo sapiens
How it was run: (§1)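 Human epidermoid KB-A1 cells (Pgp-overexpressing) were grown in RPMI 1640 with 10% FCS and 10 mM HEPES (pH 7.4). They were exposed for 4 days to adriamycin (nine graded concentrations, in triplicate) with or without 5 μM modulator. IC50 was read by the MTT assay. Fold reversion = IC50(ADR alone)/IC50(ADR + modulator).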

DC3F/AD [3] = assay: Increase in adriamycin uptake in modulator-treated cells relative to untreated cells at a concentration of 10 uM; assay type: functional, Cricetulus griseus
How it was run: (§2)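 DC-3F/AD or KB-A1 cells (5 × 10⁶/mL) were incubated at 37 °C for 5 h with 50 μM adriamycin plus modulator (2.5–10 μM range). ADR fluorescence of 10 000 cells was read by flow cytometry at 4 °C with 488 nm argon-laser excitation. The value is the increase in mean fluorescence of treated cells over untreated cells.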

DC3F/AD [4] = assay: Percent of cell viability remaining after incubating the cells with the modulator alone a concentration of 5 uM; assay type: functional, Cricetulus griseus
How it was run: (§3)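 Cells were grown with modulator alone for 4 days under the same conditions as the chemosensitivity assay, and read by MTT. Viability = (absorbance with modulator/absorbance of control cells) × 100. "tox" marks viability below 25%.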

DC3F/AD [5] = assay: (§4) Increase in adriamycin uptake in modulator-treated cells relative to untreated cells at a concentration of 5 uM; assay type: functional, Cricetulus griseus
How it was run: as §2

KB [6] = assay: Increase in adriamycin uptake in modulator-treated cells relative to untreated KB-A1 cells at a concentration of 5 uM; assay type: functional, Homo sapiens
How it was run: as §2

Cricetinae gen. sp. [7] = assay: (§5) Percent of cell viability remaining after incubating the cells with the modulator alone at a concentration of 10 uM; assay type: functional, Cricetulus griseus
How it was run: as §3

DC3F/AD [8] = assay: In vitro activity in DC-3F/AD cell line(Ratio of IC50(actinomycin D alone) / IC50(actinomycin D + modulator) at a concentration of 5 uM
KB [9] = assay: Percent of cell viability remaining after incubating the cells with the modulator alone; assay type: functional, Homo sapiens; parameters: concentration or dose not given beside the values
How it was run: as §3

P388 [10] = assay: Antitumor activity of vincristine against P388 leukemia cell line in mice at a dose of 100 mg/kg.; assay type: functional, Mus musculus
KB [11] = assay: In vitro activity in KB-A1 cell line activity expressed as fold reversion (Ratio of IC50(adriamycin alone) / IC50(adriamycin + modulator) at a concentration of 5 uM; assay type: functional, Homo sapiens
How it was run: as §1

P388 [12] = assay: Antitumor activity of vincristine against P388 leukemia cell line in mice at a dose of 50 mg/kg.; assay type: functional, Mus musculus
DC3F/AD [13] = assay: as §5; assay type: functional, Cricetulus griseus
How it was run: as §3

DC3F/AD [14] = assay: Percent of cell viability remaining after incubating with a 10 uM concentration; assay type: functional, Cricetulus griseus
How it was run: as §3

KB [15] = assay: Compound was evaluated for the in vitro activity in KB-A1 cell line)Activity expressed as fold reversion (Ratio of IC50(adriamycin alone) / IC50(adriamycin + modulator) at a concentration of 5 uM; assay type: functional, Homo sapiens
How it was run: as §1

Cricetinae gen. sp. [16] = assay: Compound was evaluated for in vitro activity in DC-3F/AD cell line(Ratio of IC50(actinomycin D alone) / IC50(actinomycin D + modulator) at a concentration of 5 uM
DC3F/AD [17] = assay: Percent of cell viability remaining after incubating the cells with the modulator alone at a concentration of 5 uM; assay type: functional, Cricetulus griseus
How it was run: as §3

DC3F/AD [18] = assay: Compound was evaluated for in vitro activity in DC-3F/AD cell line (Ratio of IC50(actinomycin D alone) / IC50(actinomycin D + modulator) at a concentration of 5 uM
P388 [19] = assay: Antitumor activity of vincristine against P388 leukemia cell line in mice at a dose of 50 mg/kg; assay type: functional, Mus musculus
P388 [20] = assay: Antitumor activity of vincristine against P388 leukemia cell line in mice at a dose of 100 mg/kg; assay type: functional, Mus musculus
KB [21] = assay: as §4; assay type: functional, Homo sapiens
How it was run: as §2

P388/VCR [22] = assay: Antitumor activity of vincristine against P388/VCR leukemia in mice at a dose of 100 mg/kg.; assay type: functional, Mus musculus
P388/VCR [23] = assay: Antitumor activity of vincristine against P388/VCR leukemia in mice at a dose of 50 mg/kg.; assay type: functional, Mus musculus

SMILES	Fold reversion (DC3F/AD [1])	Increase (DC3F/AD [3])	Viability (DC3F/AD [4]) [%]	Increase (DC3F/AD [5])	Increase (KB [6])	Fold reversion (DC3F/AD [8])	Viability (KB [9]) [%]	T/C (P388 [10]) [%]	Fold reversion (KB [11])	T/C (P388 [12]) [%]	Viability (DC3F/AD [14]) [%]	also measured
C=CCNc1nc(NCC=C)nc(N2CCN(CC3c4ccccc4CCc4ccccc43)CC2)n1	1832	24.5	84	17.6	29.7	464	121					Fold reversion (KB [2]): 63; Viability (Cricetinae gen. sp. [7]): 70%
C=CCNc1nc(NCC=C)nc(N2CCC(NCC3c4ccccc4N(C)S(=O)(=O)c4cc(Cl)ccc43)CC2)n1 (stereo unspecified)	9570	24.1	91	22.8	39.8	2804	92	173	147	177		Of viability (DC3F/AD [13]): 77%
C=CCNc1nc(NCC=C)nc(N2CCC(NCC(c3ccccc3)S(=O)(=O)c3ccccc3)CC2)n1 (stereo unspecified)	817	29	107	21.2	41.9	139	115				92	Fold reversion (KB [15]): 277
C=CCNc1nc(Cl)nc(N2CCC(NCC3c4ccccc4CCc4ccccc43)CC2)n1	2205	27.5	96	21.6	33.8	850	63				96	Fold reversion (KB [15]): 236
C=CCNc1nc(NCC)nc(N2CCC(NCC3c4ccccc4COc4ccccc43)CC2)n1 (stereo unspecified)	2630	21.8	76	18	38.8		101	180	229	196	86	Fold reversion (Cricetinae gen. sp. [16]): 1327
C=CCNc1nc(NCC=C)nc(N2CCN(C(c3ccc(F)cc3)c3ccc(F)cc3)CC2)n1.CS(=O)(=O)O	235	17.9		7.3		112					63	Viability (DC3F/AD [17]): 65%
COc1ccc(CCN(C)CCCC(C#N)(c2ccc(OC)c(OC)c2)C(C)C)cc1OC (stereo unspecified)	34	7.5	43	2.6	13.4		75				39	Fold reversion (KB [2]): 26; Fold reversion (DC3F/AD [18]): 3
C=CCNc1nc(NCC=C)nc(N2CCC(NCC3c4ccccc4COc4ccccc43)CC2)n1 (stereo unspecified)	5344	25.3	82	25.5	53.7	1932	106				78	T/C (P388 [19]): 196%; Fold reversion (KB [2]): 274; T/C (P388 [20]): 191%
C=CCNc1nc(NCCC)nc(N2CCC(NCC3c4ccccc4CCc4ccccc43)CC2)n1	4455	24.9	85	27.3		2753	55	176	221	179	42	Increase (KB [21]): 51.3
C=CCN(CC=C)c1nc(N(CC=C)CC=C)nc(N2CCC(NCC(c3ccccc3)c3ccccc3)CC2)n1	1		74			1	78				65	Fold reversion (KB [15]): 1
C=CCNc1nc(NCC=C)nc(N2CCC(NC(c3ccccc3)c3ccccc3)CC2)n1	1828	40		25.9		905					61	Viability (DC3F/AD [17]): 75%
C=CCNc1nc(NCC=C)nc(N2CCN(C3c4ccccc4CCc4ccccc43)CC2)n1	455	19.3	92	16.9	11.2	309	108				87	Fold reversion (KB [2]): 36
C=CCNc1nc(NCCC)nc(N2CCC(NCC(c3ccccc3)c3ccccc3)CC2)n1	2356	34.2	77	26	51.5	965	93	177	236	176	66	T/C (P388/VCR [22]): 163%; T/C (P388/VCR [23]): 167%
C=CCNc1nc(NC)nc(N2CCC(NCC3c4ccccc4COc4ccccc43)CC2)n1 (stereo unspecified)	2203	21.5	54	16.8	35	600	107	163	183	181	75	T/C (P388/VCR [23]): 170%
C=CCNc1nc(NCC=C)nc(N2CCN(NCC3c4ccccc4CCc4ccccc43)CC2)n1	1159	28.2	87	21.1	22.8	329	96				81	Fold reversion (KB [15]): 93

From ChEMBL document CHEMBL1126298, “New triazine derivatives as potent modulators of multidrug resistance” (1992)
